From ChEMBL document CHEMBL2086252, “Syntheses and evaluation of anticonvulsant activity of novel branched alkyl carbamates” (J Med Chem, 2012)
Active and inactive are the calls of the source. No cut-off for these calls is given here.

Experiments:
[1] = tested on: Rattus norvegicus; experiment: Anticonvulsant activity in ip dosed Sprague-Dawley albino rat assessed as protection against pilocarpine-induced status epilepticus after 0.5 hrs; format: functional
Outline: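 Pilocarpine status epilepticus model in rats. Number and severity of convulsive seizures were observed behaviourally.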

[2] = tested on: Mus musculus; experiment: Anticonvulsant activity in albino CF1 mouse assessed as protection against subcutaneous metrazol-induced seizures at 30 mg/kg, ip after 0.5 hrs; format: functional, organism-based; set-up: dose 30 mg/kg
Outline: (§1)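 Mice dosed ip at 30, 100 or 300 mg/kg, then tested 0.5 h and 4 h after administration in the MES or scMet test. Protection was recorded as animals protected over animals tested. Neurotoxicity was recorded as motor impairment or sedation, as animals affected over animals tested.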

[3] = tested on: Mus musculus; experiment: Anticonvulsant activity in albino CF1 mouse assessed as protection against subcutaneous metrazol-induced seizures at 100 mg/kg, ip after 0.5 hrs; format: functional, organism-based; set-up: dose 100 mg/kg; outline: as §1
[4] = tested on: Mus musculus; experiment: Anticonvulsant activity in albino CF1 mouse assessed as protection against subcutaneous metrazol-induced seizures at 300 mg/kg, ip after 0.5 hrs; format: functional, organism-based; set-up: dose 300 mg/kg; outline: as §1
[5] = tested on: Mus musculus; experiment: Anticonvulsant activity in albino CF1 mouse assessed as protection against subcutaneous metrazol-induced seizures at 30 mg/kg, ip after 4 hrs; format: functional, organism-based; set-up: dose 30 mg/kg; outline: as §1
[6] = tested on: Mus musculus; experiment: Anticonvulsant activity in albino CF1 mouse assessed as protection against subcutaneous metrazol-induced seizures at 100 mg/kg, ip after 4 hrs; format: functional, organism-based; set-up: dose 100 mg/kg; outline: as §1
[7] = tested on: Mus musculus; experiment: Anticonvulsant activity in albino CF1 mouse assessed as protection against subcutaneous metrazol-induced seizures at 300 mg/kg, ip after 4 hrs; format: functional, organism-based; set-up: dose 300 mg/kg; outline: as §1
[8] = tested on: Mus musculus; experiment: Anticonvulsant activity in albino CF1 mouse assessed as protection against maximal electroshock-induced seizures at 30 mg/kg, ip after 0.5 hrs; format: functional, organism-based; set-up: dose 30 mg/kg; outline: as §1
[9] = tested on: Mus musculus; experiment: Anticonvulsant activity in albino CF1 mouse assessed as protection against maximal electroshock-induced seizures at 300 mg/kg, ip after 0.5 hrs; format: functional, organism-based; set-up: dose 300 mg/kg; outline: as §1
[10] = tested on: Mus musculus; experiment: Anticonvulsant activity in albino CF1 mouse assessed as protection against maximal electroshock-induced seizures at 30 mg/kg, ip after 4 hrs; format: functional, organism-based; set-up: dose 30 mg/kg; outline: as §1
[11] = tested on: Mus musculus; experiment: Anticonvulsant activity in albino CF1 mouse assessed as protection against maximal electroshock-induced seizures at 100 mg/kg, ip after 4 hrs; format: functional, organism-based; set-up: dose 100 mg/kg; outline: as §1
[12] = tested on: Mus musculus; experiment: Anticonvulsant activity in albino CF1 mouse assessed as protection against maximal electroshock-induced seizures at 300 mg/kg, ip after 4 hrs; format: functional, organism-based; set-up: dose 300 mg/kg; outline: as §1
[13] = tested on: Mus musculus; experiment: Neurotoxicity in albino CF1 mouse assessed as minimal motor impairment at 30 mg/kg, ip after 0.5 hrs by rotarod test; format: toxicity, organism-based; set-up: dose 30 mg/kg, route intraperitoneal; conditions: in vivo; outline: as §1
[14] = tested on: Mus musculus; experiment: Neurotoxicity in albino CF1 mouse assessed as minimal motor impairment at 100 mg/kg, ip after 0.5 hrs by rotarod test; format: toxicity, organism-based; set-up: dose 100 mg/kg, route intraperitoneal; conditions: in vivo; outline: as §1
[15] = tested on: Mus musculus; experiment: Neurotoxicity in albino CF1 mouse assessed as minimal motor impairment at 300 mg/kg, ip after 0.5 hrs by rotarod test; format: toxicity, organism-based; set-up: dose 300 mg/kg, route intraperitoneal; conditions: in vivo; outline: as §1
[16] = tested on: Mus musculus; experiment: Neurotoxicity in albino CF1 mouse assessed as minimal motor impairment at 30 mg/kg, ip after 4 hrs by rotarod test; format: toxicity, organism-based; set-up: dose 30 mg/kg, route intraperitoneal; conditions: in vivo; outline: as §1
[17] = tested on: Mus musculus; experiment: Neurotoxicity in albino CF1 mouse assessed as minimal motor impairment at 100 mg/kg, ip after 4 hrs by rotarod test; format: toxicity, organism-based; set-up: dose 100 mg/kg, route intraperitoneal; conditions: in vivo; outline: as §1
[18] = tested on: Mus musculus; experiment: Neurotoxicity in albino CF1 mouse assessed as minimal motor impairment at 300 mg/kg, ip after 4 hrs by rotarod test; format: toxicity, organism-based; set-up: dose 300 mg/kg, route intraperitoneal; conditions: in vivo; outline: as §1
[19] = tested on: Rattus norvegicus; experiment: Anticonvulsant activity in Sprague-Dawley albino rat assessed as protection against maximal electroshock-induced seizures at 30 mg/kg, po after 15 mins; format: functional, organism-based; set-up: dose 30 mg/kg
Outline: (§2)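 Rats dosed orally. Anti-MES protection was scored as animals protected over animals tested at each time after dosing. Neurotoxicity was scored as motor impairment or sedation, as animals affected over animals tested.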

[20] = tested on: Rattus norvegicus; experiment: Anticonvulsant activity in Sprague-Dawley albino rat assessed as protection against maximal electroshock-induced seizures at 30 mg/kg, po after 30 mins; format: functional, organism-based; set-up: dose 30 mg/kg; outline: as §2
[21] = tested on: Rattus norvegicus; experiment: Anticonvulsant activity in Sprague-Dawley albino rat assessed as protection against maximal electroshock-induced seizures at 30 mg/kg, po after 1 hr; format: functional, organism-based; set-up: dose 30 mg/kg; outline: as §2
[22] = tested on: Rattus norvegicus; experiment: Anticonvulsant activity in Sprague-Dawley albino rat assessed as protection against maximal electroshock-induced seizures at 30 mg/kg, po after 2 hrs; format: functional, organism-based; set-up: dose 30 mg/kg; outline: as §2
[23] = tested on: Rattus norvegicus; experiment: Anticonvulsant activity in Sprague-Dawley albino rat assessed as protection against maximal electroshock-induced seizures at 30 mg/kg, po after 4 hrs; format: functional, organism-based; set-up: dose 30 mg/kg; outline: as §2
[24] = tested on: Rattus norvegicus; experiment: Neurotoxicity in Sprague-Dawley albino rat assessed as minimal motor impairment at 30 mg/kg, po by rotarod test; format: toxicity, organism-based; set-up: dose 30 mg/kg, route oral; conditions: in vivo; outline: as §2
[25] = tested on: Rattus norvegicus; experiment: Neurotoxicity in pilocarpine-induced status epilepticus Sprague-Dawley albino rat model assessed as minimal motor impairment at 300 mg/kg, ip after 0.25 hr by rotarod test; format: toxicity, organism-based; set-up: dose 300 mg/kg, route intraperitoneal; conditions: in vivo
Outline: (§3)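 Rat pilocarpine status epilepticus model: test carbamate given at 0 or 30 min after the first observed Racine stage 3 motor seizure, which marks SE onset. Neurotoxicity was scored within the same model.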

[26] = tested on: Rattus norvegicus; experiment: Neurotoxicity in pilocarpine-induced status epilepticus Sprague-Dawley albino rat model assessed as minimal motor impairment at 300 mg/kg, ip after 0.5 hrs by rotarod test; format: toxicity, organism-based; set-up: dose 300 mg/kg, route intraperitoneal; conditions: in vivo; outline: as §3
[27] = tested on: Rattus norvegicus; experiment: Neurotoxicity in pilocarpine-induced status epilepticus Sprague-Dawley albino rat model assessed as minimal motor impairment at 100 mg/kg, ip after 1 hr by rotarod test; format: toxicity, organism-based; set-up: dose 100 mg/kg, route intraperitoneal; conditions: in vivo
[28] = tested on: Rattus norvegicus; experiment: Neurotoxicity in pilocarpine-induced status epilepticus Sprague-Dawley albino rat model assessed as minimal motor impairment at 300 mg/kg, ip after 1 hr by rotarod test; format: toxicity, organism-based; set-up: dose 300 mg/kg, route intraperitoneal; conditions: in vivo; outline: as §3
[29] = tested on: Rattus norvegicus; experiment: Neurotoxicity in pilocarpine-induced status epilepticus Sprague-Dawley albino rat model assessed as minimal motor impairment at 100 mg/kg, ip after 2 hrs by rotarod test; format: toxicity, organism-based; set-up: dose 100 mg/kg, route intraperitoneal; conditions: in vivo
[30] = tested on: Rattus norvegicus; experiment: Neurotoxicity in pilocarpine-induced status epilepticus Sprague-Dawley albino rat model assessed as minimal motor impairment at 300 mg/kg, ip after 2 hrs by rotarod test; format: toxicity, organism-based; set-up: dose 300 mg/kg, route intraperitoneal; conditions: in vivo; outline: as §3
[31] = tested on: Rattus norvegicus; experiment: Neurotoxicity in pilocarpine-induced status epilepticus Sprague-Dawley albino rat model assessed as minimal motor impairment at 100 mg/kg, ip after 4 hrs by rotarod test; format: toxicity, organism-based; set-up: dose 100 mg/kg, route intraperitoneal; conditions: in vivo
[32] = tested on: Rattus norvegicus; experiment: Neurotoxicity in pilocarpine-induced status epilepticus Sprague-Dawley albino rat model assessed as minimal motor impairment at 300 mg/kg, ip after 4 hrs by rotarod test; format: toxicity, organism-based; set-up: dose 300 mg/kg, route intraperitoneal; conditions: in vivo; outline: as §3
[33] = tested on: Mus musculus; experiment: Anticonvulsant activity in albino CF1 mouse assessed as protection against maximal electroshock-induced seizures at 100 mg/kg, ip after 0.5 hrs; format: functional, organism-based; set-up: dose 100 mg/kg; outline: as §1
[34] = tested on: Rattus norvegicus; experiment: Neurotoxicity in pilocarpine-induced status epilepticus Sprague-Dawley albino rat model assessed as minimal motor impairment at 100 mg/kg, ip after 0.25 hr by rotarod test; format: toxicity, organism-based; set-up: dose 100 mg/kg, route intraperitoneal; conditions: in vivo
[35] = tested on: Rattus norvegicus; experiment: Neurotoxicity in pilocarpine-induced status epilepticus Sprague-Dawley albino rat model assessed as minimal motor impairment at 100 mg/kg, ip after 0.5 hrs by rotarod test; format: toxicity, organism-based; set-up: dose 100 mg/kg, route intraperitoneal; conditions: in vivo

SMILES: CCCC(C(N)=O)C(C)CC (stereo not given)
- ED50 [1]: 84 mg/kg

SMILES: CCC(CC)COC(N)=O
- Activity [2]: inactive
- Activity [3]: inactive
- Activity [4]: Active
- Activity [5]: inactive
- Activity [6]: inactive
- Activity [7]: inactive
- Activity [8]: inactive
- Activity [9]: Active
- Activity [10]: inactive
- Activity [11]: inactive
- Activity [12]: inactive
- Activity [13]: Non-toxic
- Activity [14]: Non-toxic
- Activity [15]: Toxic
- Activity [16]: Non-toxic
- Activity [17]: Non-toxic
- Activity [18]: Non-toxic
- Activity [19]: inactive
- Activity [20]: inactive
- Activity [21]: inactive
- Activity [22]: inactive
- Activity [23]: inactive
- Activity [24]: Non-toxic
- Activity [25]: Toxic
- Activity [26]: Toxic
- Activity [27]: Non-toxic
- Activity [28]: Non-toxic
- Activity [29]: Non-toxic
- Activity [30]: Non-toxic
- Activity [31]: Non-toxic
- Activity [32]: Non-toxic

SMILES: CC(C)(C)CCOC(N)=O
- Activity [2]: inactive
- Activity [5]: inactive
- Activity [8]: Active
- Activity [33]: Active
- Activity [13]: Toxic
- Activity [14]: Toxic
- Activity [15]: Toxic
- Activity [34]: Non-toxic
- Activity [25]: Toxic
- Activity [35]: Non-toxic
- Activity [26]: Toxic
- Activity [27]: Non-toxic
- Activity [28]: Non-toxic
- Activity [29]: Non-toxic
- Activity [30]: Non-toxic
- Activity [31]: Non-toxic
- Activity [32]: Non-toxic

SMILES: CCCC(CCC)COC(=O)NC1CCCCC1
- Activity [2]: inactive
- Activity [3]: inactive
- Activity [4]: inactive
- Activity [5]: inactive
- Activity [6]: inactive
- Activity [7]: inactive
- Activity [8]: inactive
- Activity [33]: inactive
- Activity [9]: inactive
- Activity [10]: inactive
- Activity [11]: inactive
- Activity [12]: inactive
- Activity [13]: Non-toxic
- Activity [16]: Non-toxic
- Activity [17]: Non-toxic
- Activity [18]: Non-toxic
